Measurements from ChEMBL document CHEMBL1132167, “Flavonoid-related modulators of multidrug resistance: synthesis, pharmacological activity, and structure-activity relationships” (J Med Chem, 1999).

Assays:
[1] = target: T1, ATP-dependent translocase ABCB1 (Homo sapiens, UniProt P08183); assay: Pgp transport inhibitory activity at 1 uM was measured by JC-1 accumulation assay method using JC-1 as substrate; format: functional
Outline: (§1)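 JC-1 stock (1 mg/mL in DMSO) diluted to 5 μg/mL in PBS with 1 g/L glucose, then filtered to remove aggregates (monomer 0.2 μM final). Washed K562/DOX cells at 5×10^5/mL were incubated with JC-1 and compound concurrently at 37 °C, DMSO ≤0.5%. Fluorescence (485/590 nm) was followed to plateau, about 2 h. Accumulation is expressed as % of the 5 μM S9788 plate control after subtracting JC-1 alone. Mean of ≥2 experiments.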

[2] = target: T1, ATP-dependent translocase ABCB1; assay: Pgp transport inhibitory activity at 10 uM was measured by JC-1 accumulation assay method using JC-1 as substrate; format: functional; outline: as §1
[3] = target: T1, ATP-dependent translocase ABCB1; assay: Pgp transport inhibitory activity at 5 uM was measured by JC-1 accumulation assay method using JC-1 as substrate; format: functional; outline: as §1
[4] = test system: K562; assay: Ability to potentiate DOX cytotoxicity on K562/DOX MDR cells. Cell survival was assayed by MTT conversion; format: functional, cell-based; details: Homo sapiens
Outline: (§2)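 K562/DOX human erythroleukemia cells (doxorubicin-selected, Pgp-overexpressing; RPMI-1640 + 10% FCS) exposed 72 h to seven graded doxorubicin concentrations (six wells each) plus tested compound at 1 or 5 μM, DMSO ≤0.1% final. MTT formazan dissolved in DMSO, A570 read. Survival relative to untreated wells; DOX IC50 by linear interpolation; MF = IC50(DOX alone)/IC50(DOX + compound). Mean of ≥2 independent experiments.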

[5] = test system: K562; assay: Modulation factor: IC50(DOX alone)/IC50(DOX+modulator); format: functional, Homo sapiens; outline: as §2
[6] = Modulation factor: IC50(DOX alone)/IC50(DOX+modulator).; format: functional; outline: as §2
[7] = (§3) modulation factor: IC50 (uM); format: functional
[8] = as §3; format: functional; remark: listed apart in the source

T1 sequence (P08183 whole entry): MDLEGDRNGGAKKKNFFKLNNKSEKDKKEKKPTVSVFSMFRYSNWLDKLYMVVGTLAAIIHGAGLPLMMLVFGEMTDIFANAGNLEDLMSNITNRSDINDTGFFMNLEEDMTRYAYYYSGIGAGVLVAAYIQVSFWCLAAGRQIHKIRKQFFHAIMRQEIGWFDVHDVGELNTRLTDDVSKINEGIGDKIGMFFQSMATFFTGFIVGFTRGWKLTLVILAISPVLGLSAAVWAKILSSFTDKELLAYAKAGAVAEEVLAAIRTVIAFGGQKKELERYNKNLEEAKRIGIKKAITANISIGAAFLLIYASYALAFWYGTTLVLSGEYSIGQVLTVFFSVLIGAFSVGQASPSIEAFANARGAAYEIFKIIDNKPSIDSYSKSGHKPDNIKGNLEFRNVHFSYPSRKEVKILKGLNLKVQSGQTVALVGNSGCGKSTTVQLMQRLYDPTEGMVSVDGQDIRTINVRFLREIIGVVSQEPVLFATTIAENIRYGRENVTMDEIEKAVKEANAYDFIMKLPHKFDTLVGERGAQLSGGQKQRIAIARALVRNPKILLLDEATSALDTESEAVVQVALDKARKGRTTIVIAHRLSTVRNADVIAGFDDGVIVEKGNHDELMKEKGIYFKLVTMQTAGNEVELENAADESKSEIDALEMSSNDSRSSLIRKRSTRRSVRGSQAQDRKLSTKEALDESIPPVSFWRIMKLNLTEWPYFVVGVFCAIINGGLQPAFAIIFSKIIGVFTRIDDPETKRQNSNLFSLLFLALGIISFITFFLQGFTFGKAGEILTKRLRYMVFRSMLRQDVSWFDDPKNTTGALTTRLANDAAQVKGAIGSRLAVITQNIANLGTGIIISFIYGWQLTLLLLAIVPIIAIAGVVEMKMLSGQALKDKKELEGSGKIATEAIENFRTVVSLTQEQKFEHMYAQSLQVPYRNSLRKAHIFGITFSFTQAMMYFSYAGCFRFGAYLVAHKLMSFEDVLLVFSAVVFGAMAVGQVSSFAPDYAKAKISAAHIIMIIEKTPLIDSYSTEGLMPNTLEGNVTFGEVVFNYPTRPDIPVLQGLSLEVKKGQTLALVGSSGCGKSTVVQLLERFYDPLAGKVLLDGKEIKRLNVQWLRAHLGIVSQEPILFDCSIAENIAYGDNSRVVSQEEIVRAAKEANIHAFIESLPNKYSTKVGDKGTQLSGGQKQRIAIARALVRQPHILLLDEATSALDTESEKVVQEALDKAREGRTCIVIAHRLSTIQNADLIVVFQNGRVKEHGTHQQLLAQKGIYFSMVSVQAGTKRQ

CCOC(=O)COc1cc(-c2cc(=O)c3c(O)cc(OCC(=O)N4CCN(Cc5cc(OC)c(OC)c(OC)c5)CC4)cc3o2)ccc1OC
Relative JC-1 accumulation [1]: 2
Relative JC-1 accumulation [2]: 24
Relative JC-1 accumulation [3]: 26
IC50 [4]: > 20 µM
Modulation factor [5]: 3
Modulation factor [6]: 31

COc1ccc(C2CC(=O)c3c(O)cc(OCC(=O)N4CCN(Cc5ccc(OC)c(OC)c5)CC4)cc3O2)cc1O (configuration not stated)
Relative JC-1 accumulation [1]: 0
Relative JC-1 accumulation [2]: 31
Relative JC-1 accumulation [3]: 9
IC50 [4]: > 20 µM
Modulation factor [5]: 4
Modulation factor [6]: 31

CCOC(=O)COc1cc(OCC(=O)N2CCN(Cc3ccc(OC)c(OC)c3OC)CC2)c2c(=O)cc(-c3ccc(OC)c(OCC(=O)OCC)c3)oc2c1
Relative JC-1 accumulation [1]: 1
Relative JC-1 accumulation [2]: 59
Relative JC-1 accumulation [3]: 10
IC50 [4]: > 20 µM
Modulation factor [6]: 1

COc1ccc(C2CC(=O)c3c(O)cc(OCC(=O)N4CC[N+](C)(Cc5ccc(OC)c(OC)c5OC)CC4)cc3O2)cc1O.[I-] (configuration not stated)
Relative JC-1 accumulation [1]: 0
Relative JC-1 accumulation [2]: 0
Relative JC-1 accumulation [3]: 0
IC50 [4]: > 20 µM
Modulation factor [6]: 1

CCOC(=O)COc1cc(-c2cc(=O)c3c(O)cc(OCC(=O)N4CCN(Cc5ccc(Cl)cc5)CC4)cc3o2)ccc1OC
Relative JC-1 accumulation [1]: 6
Relative JC-1 accumulation [2]: 23
Relative JC-1 accumulation [3]: 14
IC50 [4]: 14 µM
Modulation factor [5]: 4
Modulation factor [6]: 22

COc1ccc(-c2cc(=O)c3c(O)cc(OCC(=O)N4CCN(Cc5ccc(OC)c(OC)c5OC)CC4)cc3o2)cc1OCC(=O)N1CCN(Cc2ccc(OC)c(OC)c2OC)CC1
Relative JC-1 accumulation [1]: 22
Relative JC-1 accumulation [2]: 53
Relative JC-1 accumulation [3]: 60
IC50 [4]: 2 µM
Modulation factor [5]: 1

COc1ccc(-c2cc(=O)c3c(O)cc(O[C@@H]4O[C@H](CO[C@@H]5O[C@@H](C)[C@H](O)[C@@H](O)[C@H]5O)[C@@H](O)[C@H](O)[C@H]4O)cc3o2)cc1OCC(=O)N1CCN(Cc2ccc(OC)c(OC)c2OC)CC1
Relative JC-1 accumulation [1]: 0
Relative JC-1 accumulation [2]: 0
Relative JC-1 accumulation [3]: 0
IC50 [4]: > 20 µM
Modulation factor [7]: 1

CCOC(=O)COc1cc(-c2cc(=O)c3c(O)cc(OCC(=O)N4CCN(Cc5ccc(OC)c(OC)c5)CC4)cc3o2)ccc1OC
Relative JC-1 accumulation [1]: 3
Relative JC-1 accumulation [2]: 27
Relative JC-1 accumulation [3]: 28
IC50 [4]: > 20 µM
Modulation factor [5]: 4
Modulation factor [6]: 23

COc1ccc(-c2cc(=O)c3c(O)cc(OCC(=O)N4CCN(Cc5ccc(OC)c(OC)c5OC)CC4)cc3o2)cc1O
Relative JC-1 accumulation [1]: 4
Relative JC-1 accumulation [2]: 30
Relative JC-1 accumulation [3]: 50
IC50 [4]: 6 µM
Modulation factor [5]: 11
Modulation factor [6]: 78

CCOC(=O)COc1cc(O)c2c(=O)cc(-c3ccc(OC)c(OCC(=O)N4CCN(Cc5ccccc5Cl)CC4)c3)oc2c1
Relative JC-1 accumulation [1]: 7
Relative JC-1 accumulation [2]: 24
Relative JC-1 accumulation [3]: 13
IC50 [4]: > 20 µM
Modulation factor [5]: 2
Modulation factor [6]: 7

CCOC(=O)COc1cc(O)c2c(=O)cc(-c3ccc(OC)c(OCC(=O)N4CCN(Cc5ccc(OC)c(OC)c5)CC4)c3)oc2c1
Relative JC-1 accumulation [1]: 4
Relative JC-1 accumulation [2]: 31
Relative JC-1 accumulation [3]: 26
IC50 [4]: 9 µM
Modulation factor [5]: 2
Modulation factor [6]: 25

COc1ccc(-c2cc(=O)c3c(O)cc(O[C@@H]4O[C@H](CO)[C@H](O)[C@@H](O)[C@H]4O)cc3o2)cc1OCC(=O)N1CCN(Cc2ccc(OC)c(OC)c2OC)CC1
Relative JC-1 accumulation [1]: 0
Relative JC-1 accumulation [2]: 0
Relative JC-1 accumulation [3]: 0
IC50 [4]: > 20 µM
Modulation factor [7]: 1

CCOC(=O)COc1cc(O)c2c(=O)cc(-c3ccc(OC)c(OCC(=O)N4CCN(Cc5cc(OC)c(OC)c(OC)c5)CC4)c3)oc2c1
Relative JC-1 accumulation [1]: 5
Relative JC-1 accumulation [2]: 55
Relative JC-1 accumulation [3]: 56
IC50 [4]: 11 µM
Modulation factor [5]: 5
Modulation factor [6]: 25

COc1ccc(-c2cc(=O)c3c(OCC(=O)N4CCN(Cc5ccc(OC)c(OC)c5OC)CC4)cc(O)cc3o2)cc1O
Relative JC-1 accumulation [1]: 0
Relative JC-1 accumulation [2]: 0
Relative JC-1 accumulation [3]: 0
IC50 [4]: > 20 µM
Modulation factor [6]: 1

COc1ccc(-c2cc(=O)c3c(O)cc(O)cc3o2)cc1OCC(=O)N1CCN(Cc2ccc(OC)c(OC)c2OC)CC1
Relative JC-1 accumulation [1]: 0
Relative JC-1 accumulation [2]: 0
Relative JC-1 accumulation [3]: 0
IC50 [4]: > 20 µM
Modulation factor [7]: 1

CCOC(=O)COc1cc(-c2cc(=O)c3c(O)cc(OCC(=O)N4CCN(Cc5ccccc5)CC4)cc3o2)ccc1OC
Relative JC-1 accumulation [1]: 10
Relative JC-1 accumulation [2]: 38
Relative JC-1 accumulation [3]: 35
IC50 [4]: > 20 µM
Modulation factor [5]: 4
Modulation factor [6]: 21

COc1ccc(C2CC(=O)c3c(O)cc(OCC(=O)N4CCN(Cc5ccc(OC)c(OC)c5OC)CC4)cc3O2)cc1O (configuration not stated)
Relative JC-1 accumulation [1]: 4
Relative JC-1 accumulation [2]: 69
Relative JC-1 accumulation [3]: 50
IC50 [4]: 16 µM
Modulation factor [5]: 11
Modulation factor [6]: 42

COc1ccc(CCN(C)CCCC(C#N)(c2ccc(OC)c(OC)c2)C(C)C)cc1OC (configuration not stated) [VERAPAMIL]
IC50 [4]: 37 µM
Modulation factor [8]: 7
Modulation factor [7]: 31

CCOC(=O)COc1cc(-c2cc(=O)c3c(O)cc(OCC(=O)N4CCN(Cc5cccc(OC)c5OC)CC4)cc3o2)ccc1OC
Relative JC-1 accumulation [1]: 2
Relative JC-1 accumulation [2]: 28
Relative JC-1 accumulation [3]: 22
IC50 [4]: > 20 µM
Modulation factor [5]: 5
Modulation factor [6]: 24

CCOC(=O)COc1cc(-c2cc(=O)c3c(O)cc(OCC(=O)N4CCN(Cc5ccc(OC)c(OC)c5OC)CC4)cc3o2)ccc1OC
Relative JC-1 accumulation [1]: 14
Relative JC-1 accumulation [2]: 73
Relative JC-1 accumulation [3]: 69
IC50 [4]: > 20 µM
Modulation factor [5]: 9
Modulation factor [6]: 22

COc1ccc(CCC(=O)c2c(O)cc(OCC(=O)N3CCN(Cc4ccc(OC)c(OC)c4OC)CC3)cc2O)cc1O
Relative JC-1 accumulation [1]: 2
Relative JC-1 accumulation [2]: 5
IC50 [4]: > 20 µM
Modulation factor [7]: 3

CCOC(=O)COc1cc(O)c2c(=O)cc(-c3ccc(OC)c(OCC(=O)N4CCN(Cc5ccc(OC)c(OC)c5OC)CC4)c3)oc2c1
Relative JC-1 accumulation [1]: 7
Relative JC-1 accumulation [2]: 59
Relative JC-1 accumulation [3]: 56
IC50 [4]: > 20 µM
Modulation factor [5]: 3
Modulation factor [6]: 17

COc1ccc(C2CC(=O)c3c(O)cc(OCC(=O)N4CCN(Cc5cccc(OC)c5OC)CC4)cc3O2)cc1O (configuration not stated)
Relative JC-1 accumulation [1]: 0
Relative JC-1 accumulation [2]: 6
Relative JC-1 accumulation [3]: 2
IC50 [4]: > 20 µM
Modulation factor [5]: 4
Modulation factor [6]: 28

COc1ccc(C2CC(=O)c3c(O)cc(OCC(=O)N4CCN(Cc5cc(OC)c(OC)c(OC)c5)CC4)cc3O2)cc1O (configuration not stated)
Relative JC-1 accumulation [1]: 0
Relative JC-1 accumulation [2]: 8
Relative JC-1 accumulation [3]: 3
IC50 [4]: > 20 µM
Modulation factor [5]: 2
Modulation factor [6]: 21
